These results are taken from paper PMC4130904 (The Prostate, 2014).

Where “and” joins values, the source holds several entries; their conditions need not be identical. Identical values can stand only once. Non-standard residues stand in square brackets, D forms with d. Residues, ends and D or L forms follow the SMILES beside them. No end group written: not given here. *: point of attachment. X1 = C/C=C(/C)C(=O)O[C@H]1C(C)=C2[C@H]([C@@H]1OC(=O)CCCCCCC)[C@@](C)(OC(C)=O)C[C@H](OC(=O)CCCCCCCCCCCN*)[C@@]1(O)[C@H]2OC(=O)[C@@]1(C)O; A12ADT = thapsigargin analog A12ADT A value given as a limit tells only on which side of the number the result lay.

A short description of data set [1]: Hydrolysis of prodrugs in mouse plasma ex vivo. The class given is in vitro ADME. Particulars: 100 µM prodrug, 37°C, 24 hrs. The procedure, abridged:
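Plasma was taken by intra-cardiac puncture from fully anesthetized mice. Prodrugs were added at 100 µM final and incubated at 37°C for 24 hrs with shaking. Active drug (A-, S-, E-12ADT) was measured by LCMS at 0 and 24hrs.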

A short description of data set [2]: Plasma pharmacokinetics of prodrugs and active drug after IV dosing. The class given is in vivo, mouse. The procedure, abridged:
(§1)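 Mice were dosed IV and bled by cardiac puncture under anesthesia to give heparinized plasma; naive-mouse plasma served as control, and tissues and tumors were harvested. Samples were deproteinated in acetonitrile with 0.1% FA, with L12ADT at 1 µM as internal standard. Calibration standards ran 100pM–100 µM. Samples were analysed by reversed-phase LCMS (positive-mode MRM). Terminal t1/2 came from the terminal slope of log-linear concentration–time plots.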

A short description of data set [3]: Tumor pharmacokinetics of prodrug activation in MCF-7 xenografts. The class given is in vivo, mouse. The procedure, abridged: as §1
For data set [4] the following is noted: cited from earlier work.
The nature of data set [5]: Body weight loss in treated LNCaP xenograft-bearing mice. The class given is in vivo, mouse.
In data set [6] the test system is LNCaP human prostate cancer xenografts. Nature of the data set: LNCaP xenograft efficacy study, comparison to docetaxel. The class given is in vivo, mouse. Particulars: prodrug 10 nmoles IV days 0, 1, 2; docetaxel 12 mg/kg/dose IV days 0, 3, 6. In outline:
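Six-week-old male nude mice (n = 10/group) received subcutaneous rear-flank injections of LNCaP cells at 2.0 × 10⁶ per 100 µL of 60% Matrigel in HBSS. Prodrug was given IV at 6.8 mg/kg/dose (10 nmoles) on days 0, 1, 2. Docetaxel was given IV at 12 mg/kg/dose […] on days 0, 3, 6 for one cycle. Tumor volume (0.5236 × L × W × H) was measured weekly by calipers, and body weight was tracked.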

In the next data set the target is T1, FAP (Homo sapiens, UniProt Q12884).
T1 sequence (Q12884 26-760 limits assumed): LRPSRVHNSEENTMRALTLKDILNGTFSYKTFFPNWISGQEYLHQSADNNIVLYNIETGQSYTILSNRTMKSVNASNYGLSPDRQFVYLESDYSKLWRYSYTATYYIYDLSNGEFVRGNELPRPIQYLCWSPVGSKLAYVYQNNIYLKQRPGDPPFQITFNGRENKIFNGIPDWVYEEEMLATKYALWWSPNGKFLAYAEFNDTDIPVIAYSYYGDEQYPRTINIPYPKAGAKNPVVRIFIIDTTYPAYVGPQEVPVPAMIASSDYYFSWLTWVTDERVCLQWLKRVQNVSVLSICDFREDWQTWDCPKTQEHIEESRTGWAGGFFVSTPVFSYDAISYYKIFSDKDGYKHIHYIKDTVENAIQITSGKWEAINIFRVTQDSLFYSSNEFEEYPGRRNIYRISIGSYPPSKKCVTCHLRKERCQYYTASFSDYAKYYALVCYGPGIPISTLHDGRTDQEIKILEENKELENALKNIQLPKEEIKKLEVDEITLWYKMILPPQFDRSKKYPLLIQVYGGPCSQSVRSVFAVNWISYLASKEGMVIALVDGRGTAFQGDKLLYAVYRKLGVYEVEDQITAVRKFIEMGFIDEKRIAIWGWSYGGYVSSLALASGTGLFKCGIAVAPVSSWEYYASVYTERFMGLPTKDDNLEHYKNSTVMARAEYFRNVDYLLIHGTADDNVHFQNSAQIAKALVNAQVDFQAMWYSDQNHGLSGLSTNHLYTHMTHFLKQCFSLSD
Nature of the data set: FAP-mediated hydrolysis of prodrugs ex vivo. The class given is biochemical. The procedure, abridged:
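Recombinant FAP was expressed in Schneider's S2 cells and purified from the culture supernatant. Prodrugs at […] were held in FAP buffer (100mM NaCl, 100mM Tris, pH 7.8) with 10% DMSO, with or without 200nM FAP, at 37°C for 24hrs with shaking. Active drug (A-, S-, E-12ADT) was measured by LCMS at 0, 4 and 24hrs.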

For `C/C=C(/C)C(=O)O[C@H]1C(C)=C2[C@H]([C@@H]1OC(=O)CCCCCCC)[C@@](C)(OC(C)=O)C[C@H](OC(=O)CCCCCCCCCCCNC(=O)[C@H](CO)NC(=O)[C@H]1CCCN1C(=O)CNC(=O)[C@@H](NC(=O)[C@H](CCC(=O)O)NC(=O)CNC(=O)[C@H](CCCNC(=N)N)NC(=O)[C@@H](N)CCC(=O)O)[C@@H](C)O)[C@@]1(O)[C@H]2OC(=O)[C@@]1(C)O` [ERGETGp-S12ADT] (H-ERGETG[dP]S-X1; N-terminus assumed), the “active drug generation in mouse plasma ex vivo” value in data set [1] is given as “no active drug generated”. Also, the “12ADT levels in mouse plasma as part of total administered dose” value in data set [2] (in vivo after IV dosing) was less than 0.01%. In data set [2] (mouse, plasma, iv), the Cmax was 35 to 40 µM and the Tmax is not above 1 h. The half-life in data set [2] (mouse, plasma, iv, half-life (t1/2) in mouse plasma, full-length prodrug, single IV dose) was 4 to 5 h. Besides, the clearance from circulation entry in data set [2] (single IV dose) was “almost entirely cleared from circulation by 24 hrs”. In data set [3], the “active species detectable in tumors” value is “only 12ADT is detectable” and the “total active drug concentration in tumor, fold lower than from ERGETGP-S12ADT” value is recorded as ~ 7 fold.

Consider `C/C=C(/C)C(=O)O[C@H]1C(C)=C2[C@H]([C@@H]1OC(=O)CCCCCCC)[C@@](C)(OC(C)=O)C[C@H](OC(=O)CCC)[C@@]1(O)[C@H]2OC(=O)[C@@]1(C)O` [TG, Thapsigargin], for which, in data set [4], the “therapeutic benefit at the maximally-tolerated dose (MTD)” value was “no therapeutic benefit”.

Take `CC(=O)O[C@@]12CO[C@@H]1C[C@H](O)[C@@]1(C)C(=O)[C@H](O)C3=C(C)[C@@H](OC(=O)[C@H](O)[C@@H](NC(=O)OC(C)(C)C)c4ccccc4)C[C@@](O)([C@@H](OC(=O)c4ccccc4)[C@H]21)C3(C)C` [docetaxel]: the “recovery of body weight” value in data set [5] (over the course of the experiment) was “did not recover”. In addition, the “total body weight lost following therapy” value in data set [5] (prodrug IV days 0, 1, 2, docetaxel IV days 0, 3, 6) was ~ 30% and 30%. For the same compound, the “anti-tumor effect against LNCaP xenografts” value in data set [6] is reported as “comparable anti-tumor effect”.

For the compound “ASGPAGP-A12ADT: FAP-activated prodrug: peptide ASGPAGP coupled to thapsigargin analog A12ADT”, the “active drug (S- or A12ADT) released in the presence of FAP” value in the data set with FAP (200nM FAP, FAP buffer pH 7.8, 37°C, up to 24hrs, LCMS) was determined as 2 µM. Further, the “stability in the absence of FAP” value with FAP (FAP buffer without FAP, data not shown) is given as “completely stable”.
